18 molecules from publication PMC5600879 (Journal of computer-aided molecular design, 2014) can be followed below.

Common to all, as to type: cell-based, human
A short description of data set [1]: Raji cell viability by Trypan Blue staining. The conditions noted are these: human, Raji cells. In short, it runs like this: (§1)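 Raji cells incubated 48 h at 37 °C in RPMI-1640 with 10 % FCS, n-butyric acid (4 mmol), TPA (32 pmol), and test compound at 0.32, 3.2, 16 or 32 nmol (10- to 1,000-fold of TPA). Viability was scored by Trypan Blue staining, and viability above 60 % was required to count as non-cytotoxic. Each concentration was run three times and averaged.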

Data set [2] concerns TPA-induced EBV-EA expression in Raji cells. The data set can be described thus: EBV-EA activation assay. As to conditions: for Exp. Act.: class from experimental LogCurvP, threshold 1.25; for LogCurvP: log10 transformed response fingerprint (CurveP) of the four-dose EBV-EA data.
In the next data set the test system is Raji cells. Description: Raji cell viability by Trypan Blue staining. The conditions noted are these: value in parentheses at 32 (1,000-fold of TPA); Trypan Blue staining. In short, it runs like this: as §1

`O=C(/C=C/c1cccc(O)c1O)c1cc(O)ccc1O` [Compound 7, (E)-3-(2,3-dihydroxyphenyl)-1-(2,5-dihydroxyphenyl)prop-2-en-1-one]: the viability at 48 h, 32 nmol in data set [1] was greater than 60%. In addition, in data set [2], the “EBV-EA inhibition potency, comparison in words” value is listed as “less potent than its ring-closed analog 9”; the “Exp. Act.” value is reported as “Active”; the LogCurvP was 1.43.

With `O=C(/C=C/c1ccc2c(c1)OCO2)NCCc1ccc(Cl)cc1` [Compound 14, (E)-3-(benzo[d] [1, 3]dioxol-5-yl)-N-(4-chlorophenethyl)acrylamide], the “viability percentages of Raji cells” value in the data set on Raji cells is given as greater than 60%. In addition, in data set [2], the “Exp. Act.” value is “Marginal active (active/marginally active threshold at LogCurvP = 1.25)” and the LogCurvP came to 0.85.

Molecule `O=c1cc(-c2ccc(O)c(O)c2)oc2ccc(O)cc12` [Compound 9, 2-(3,4-dihydroxyphenyl)-6-hydroxy-4H-chromen-4-one] registered a viability at 48 h, 32 nmol in data set [1] greater than 60%. For the same molecule, in data set [2], the “EBV-EA inhibition potency, comparison in words” value is “most potent analog among the tested compounds”; the “Exp. Act.” value was “Active”; the LogCurvP is reported as 1.43.

As for `O=C(/C=C/c1ccc2c(c1)OCO2)NCCCc1ccccc1` [Compound 15, (E)-3-(benzo[d] [1, 3]dioxol-5-yl)-N-(3-phenylpropyl)acrylamide], the “viability percentages of Raji cells” value in the data set with Raji cells was greater than 60%. In data set [2], the “Exp. Act.” value is listed as “Marginal active (active/marginally active threshold at LogCurvP = 1.25)” and the LogCurvP was 1.04.

Take `COc1ccc(O)c(C(=O)/C=C/c2cccc(OC)c2OC)c1` [Compound 5, (E)-3-(2,3-dimethoxyphenyl)-1-(2-hydroxy-5-methoxyphenyl)prop-2-en-1-one]: the viability at 48 h, 32 nmol in data set [1] was greater than 60%. Further, in data set [2], the “Exp. Act.” value is given as “Active” and the LogCurvP is reported as 1.43.

Consider `CN(Cc1cccc(O)c1)C(=O)/C=C/c1cccc(O)c1` [Compound 2, (E)-N-(3-hydroxybenzyl)-3-(3-hydroxyphenyl)-N-methylacrylamide], for which the viability at 48 h, 32 nmol in data set [1] is greater than 60%. Besides, in data set [2], the “Exp. Act.” value was “Marginal active (active/marginally active threshold at LogCurvP = 1.25)” and the LogCurvP is on record as 1.04.

Take `COC(=O)COc1cccc2ccccc12` [Compound 17, Methyl 2-(naphthalen-1-yloxy)acetate]: in data set [1], the viability at 48 h, 32 nmol is greater than 60%. In data set [2], the “Exp. Act.” value is “Marginal active (active/marginally active threshold at LogCurvP = 1.25)” and the LogCurvP was determined as 1.04.

Turning to `COc1cccc(CN(C)C(=O)/C=C/c2cccc(O)c2)c1` [Compound 1, (E)-3-(3-hydroxyphenyl)-N-(3-methoxybenzyl)-N-methylacrylamide], the viability at 48 h, 32 nmol in data set [1] is greater than 60%. The LogCurvP in data set [2] is recorded as 1.04.

For `COc1ccc(CCNC(=O)/C=C/c2ccc3c(c2)OCO3)cc1OC` [Compound 13, (E)-3-(benzo[d] [1, 3]dioxol-5-yl)-N-(3,4-dimethoxyphenethyl)acrylamide], the “viability percentages of Raji cells” value in the data set on Raji cells is on record as greater than 60%. In addition, in data set [2], the “Exp. Act.” value is “Marginal active (active/marginally active threshold at LogCurvP = 1.25)” and the LogCurvP stood at 1.04.

The molecule `COc1ccc2oc(-c3ccc(OC)c(OC)c3)cc(=O)c2c1` [Compound 8, 2-(3,4-dimethoxyphenyl)-6-methoxy-4H-chromen-4-one] showed a viability at 48 h, 32 nmol in data set [1] greater than 60%. Besides, in data set [2], the “Exp. Act.” value was “Active” and the LogCurvP is given as 1.43.

In the case of `COc1ccc2c(c1)C(=O)CC(c1cccc(O)c1O)O2` (stereo not shown) [Compound 6, 2-(2,3-dihydroxyphenyl)-6-methoxychroman-4-one], the viability at 48 h, 32 nmol in data set [1] was greater than 60%. Moreover, in data set [2], the “Exp. Act.” value is given as “Active” and the LogCurvP came out at 1.43.

`COc1cccc(/C=C/C(=O)NCc2cccc(OC)c2)c1` [Compound 3, (E)-N-(3-methoxybenzyl)-3-(3-methoxyphenyl)acrylamide] displayed a viability at 48 h, 32 nmol in data set [1] greater than 60%. For the same molecule, in data set [2], the “Exp. Act.” value is “Marginal active (active/marginally active threshold at LogCurvP = 1.25)” and the LogCurvP is 1.04.

As for `COc1ccc2oc(-c3ccc(O)c(OC)c3)cc(=O)c2c1` [Compound 10, 2-(4-hydroxy-3-methoxyphenyl)-6-methoxy-4H-chromen-4-one], the viability at 48 h, 32 nmol in data set [1] was greater than 60%. For the same molecule, in data set [2], the “Exp. Act.” value is recorded as “Active” and the LogCurvP stood at 1.43.

As for `CN(C)CCCNC(=O)/C=C/c1ccc2c(c1)OCO2` [Compound 16, (E)-3-(benzo[d] [1, 3]dioxol-5-yl)-N-(3-(dimethylamino)propyl)acrylamide], the “viability percentages of Raji cells” value in the data set on Raji cells was greater than 60%. Moreover, in data set [2], the “Exp. Act.” value was “Marginal active (active/marginally active threshold at LogCurvP = 1.25)” and the LogCurvP is given as 0.85.

Consider `O=C(O)COc1cccc2ccccc12` [Compound 18, 2-(naphthalen-1-yloxy)acetic acid], for which the viability at 48 h, 32 nmol in data set [1] was greater than 60%. Further, in data set [2], the “Exp. Act.” value is recorded as “Marginal active (active/marginally active threshold at LogCurvP = 1.25)” and the LogCurvP was found to be 1.04.

Take `O=C(/C=C/c1cccc(O)c1)NCc1cccc(O)c1` [Compound 4, (E)-N-(3-hydroxybenzyl)-3-(3-hydroxyphenyl)acrylamide]: the viability at 48 h, 32 nmol in data set [1] was greater than 60%. Also, in data set [2], the “Exp. Act.” value is on record as “Marginal active (active/marginally active threshold at LogCurvP = 1.25)” and the LogCurvP worked out at 1.04.

`COc1ccc2oc(-c3ccc(O)c(O)c3)cc(=O)c2c1` [Compound 11, 2-(3,4-dihydroxyphenyl)-6-methoxy-4H-chromen-4-one] came in with a viability at 48 h, 32 nmol in data set [1] greater than 60%. For the same molecule, in data set [2], the “Exp. Act.” value is “Active” and the LogCurvP was found to be 1.43.

In data set [1], `COc1cc(/C=C/C(=O)CC(=O)/C=C/c2ccc(O)c(OC)c2)ccc1O` [Curcumin, reference compound] gave a viability at 48 h, 32 nmol greater than 60%. Also, in data set [2], the “Exp. Act.” value was “Active” and the LogCurvP is 1.43.

One may read the viability as a per cent measure of how many cells are alive, often set against a control. A high value points to less harm to the cells.
